From ChEMBL document CHEMBL1126849, “Synthesis of A-ring fluorinated derivatives of (17 alpha,20E/Z)-[125I]iodovinylestradiols: effect on receptor binding and receptor-mediated target tissue uptake” (J Med Chem, 1993)

How the values were obtained:
[1] = system: Rattus norvegicus; assay: Biodistribution in muscle of immature female rat after 5 hour administration of 3 micro Ci (111 kBq) in the absence of 60 microg estradiol; type: ADME, organism-based, Muscle tissue; conditions: in vivo
In short: (§1)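 Immature female Long Evans rats (21–24 days, 45–70 g), three to five per group, given 125I-labeled steroid (3 μCi, 111 kBq) by lateral tail vein without anesthesia. Vehicle: ethanol diluted in saline with 1% Tween-80, final ethanol 9%, 0.22 μm filtered. +E2 groups received 60 μg unlabeled estradiol co-injected. Killed under ether at set times; tissues KCl-washed, blotted, weighed, gamma counted; %ID/g, mean with SE.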

[2] = system: Rattus norvegicus; assay: Biodistribution in uterus / spleen, muscle, lungs of immature female rat after 5 hour administration of 3 micro Ci (111 kBq) in the absence of 60 microg estradiol; type: ADME, organism-based; conditions: in vivo
In short: (§2)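 Immature female Long Evans rats (21–24 days, 45–70 g), 3–5 per group, unanesthetized in retention cages, given 3 μCi (111 kBq) 125I-labeled steroid by lateral tail vein. Vehicle: ethanol diluted with saline containing 1% Tween-80, final ethanol 9%. +E2 group co-injected 60 μg unlabeled estradiol (1 h only). Killed under ether; tissues KCl-washed, weighed, gamma-counted. Output: %ID/g (mean, SE) and uterus to blood or nontarget (muscle, spleen, lungs) ratios.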

[3] = biological target: T1, Estrogen receptor (Mus musculus) (UniProt O08537+P19785); assay: Relative binding affinity (RBA) for murine cytoplasmic estrogen receptor at 4C for 18 hr; type: protein assay
T1 sequence (O08537 whole entry, looked up): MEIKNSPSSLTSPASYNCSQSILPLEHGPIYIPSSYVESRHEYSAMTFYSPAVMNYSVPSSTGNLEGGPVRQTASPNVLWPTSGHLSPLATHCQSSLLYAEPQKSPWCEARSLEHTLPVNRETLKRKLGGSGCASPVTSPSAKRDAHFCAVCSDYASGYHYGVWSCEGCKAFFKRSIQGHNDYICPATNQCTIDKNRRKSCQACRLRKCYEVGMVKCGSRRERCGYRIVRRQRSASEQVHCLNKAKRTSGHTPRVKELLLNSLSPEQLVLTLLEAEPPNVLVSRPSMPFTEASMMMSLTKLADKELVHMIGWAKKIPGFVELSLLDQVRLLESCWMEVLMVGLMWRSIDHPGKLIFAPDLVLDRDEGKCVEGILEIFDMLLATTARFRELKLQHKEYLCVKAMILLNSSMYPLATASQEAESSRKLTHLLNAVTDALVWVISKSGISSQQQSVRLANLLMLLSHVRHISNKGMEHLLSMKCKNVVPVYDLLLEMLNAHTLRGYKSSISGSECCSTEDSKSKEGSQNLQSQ
T1 sequence (P19785 whole entry, looked up): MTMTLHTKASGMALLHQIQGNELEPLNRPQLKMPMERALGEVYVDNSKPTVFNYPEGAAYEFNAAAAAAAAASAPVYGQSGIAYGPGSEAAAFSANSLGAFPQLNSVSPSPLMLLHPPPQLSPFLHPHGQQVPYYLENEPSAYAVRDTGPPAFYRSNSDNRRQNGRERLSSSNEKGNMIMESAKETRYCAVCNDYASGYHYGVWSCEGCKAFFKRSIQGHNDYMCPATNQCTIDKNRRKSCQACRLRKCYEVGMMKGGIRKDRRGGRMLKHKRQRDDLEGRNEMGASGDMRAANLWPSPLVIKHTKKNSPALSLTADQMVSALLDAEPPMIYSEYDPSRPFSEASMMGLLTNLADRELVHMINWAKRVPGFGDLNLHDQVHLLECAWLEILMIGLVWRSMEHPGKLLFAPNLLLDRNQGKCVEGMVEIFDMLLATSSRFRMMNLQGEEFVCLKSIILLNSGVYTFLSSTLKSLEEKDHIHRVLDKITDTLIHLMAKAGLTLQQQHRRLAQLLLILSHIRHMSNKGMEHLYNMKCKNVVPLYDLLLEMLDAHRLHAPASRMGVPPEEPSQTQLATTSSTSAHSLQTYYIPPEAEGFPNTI
In short: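 Competitive binding on murine uterine cytoplasmic extract with 20 nM [3H]estradiol and competitor steroids at 2 nM–20 μM, incubated 18 h at 0–4 °C. RBA = 100 × ratio of […] concentration giving 50% competition for specific binding. Mean of three experiments with SD.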

[4] = system: Rattus norvegicus; assay: Biodistribution in fat of immature female rat after 3 hour administration of 3 micro Ci (111 kBq) in the absence of 60 microg estradiol; type: ADME, organism-based, Adipose tissue; conditions: in vivo
In short: (§3)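 Immature female Long Evans rats (21–24 days, 45–70 g), unanesthetized in retention cages, given 3 µCi (111 kBq) 125I-labeled steroid i.v. via lateral tail vein. Vehicle was ethanol diluted in saline containing 1% Tween-80, giving 9% ethanol final. The blocking group received 60 µg unlabeled estradiol co-injected. Rats were killed under ether by axillary bleeding, and tissues were KCl-washed and gamma-counted. Data are %ID/g, mean ± SE, n=3–5.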

[5] = system: Rattus norvegicus; assay: Biodistribution in spleen of immature female rat after 1 hr administration of 3 micro Ci (111 kBq) in the presence of (+E2); type: ADME, organism-based; conditions: in vivo; in short: as §1
[6] = biological target: T1, Estrogen receptor (Mus musculus); assay: Relative binding affinity (RBA) for murine cytoplasmic estrogen receptor at 4C for 2 hr; type: protein assay
In short: (§4)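 Murine uterine cytoplasmic extract incubated 2 h at 4 °C or at 25 °C with 20 nM [3H]estradiol and competitors at 2 nM–20 μM. RBA is taken as 100 × the ratio of competitor to unlabeled estradiol concentration needed for 50% competition of specific [3H]estradiol binding.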

[7] = system: Rattus norvegicus; assay: Biodistribution in lungs of immature female rat after 1 hr administration of 3 micro Ci (111 kBq) in the presence of (+E2); type: ADME, organism-based, Lung; conditions: in vivo; in short: as §3
[8] = system: Rattus norvegicus; assay: Biodistribution in blood of immature female rat after 3 hour administration of 3 micro Ci (111 kBq) in the absence of 60 microg estradiol; type: ADME, organism-based; conditions: in vivo; in short: as §3
[9] = system: Rattus norvegicus; assay: Biodistribution in thyroid of immature female rat after 1 hr administration of 3 micro Ci (111 kBq) in the presence of (+E2); type: ADME, organism-based, Thyroid gland; conditions: in vivo; in short: as §1
[10] = system: Rattus norvegicus; assay: Biodistribution in lungs of immature female rat after 3 hour administration of 3 micro Ci (111 kBq) in the absence of 60 microg estradiol; type: ADME, organism-based, Lung; conditions: in vivo; in short: as §1
[11] = system: Rattus norvegicus; assay: Biodistribution in kidney of immature female rat after 1 hr administration of 3 micro Ci (111 kBq) in the presence of (+E2); type: ADME, organism-based; conditions: in vivo; in short: as §3
[12] = system: Rattus norvegicus; assay: Biodistribution in uterus / spleen, muscle, lungs of immature female rat after 12 hour administration of 3 micro Ci (111 kBq) in the absence of 60 microg estradiol; type: ADME, organism-based; conditions: in vivo; in short: as §2
[13] = system: Rattus norvegicus; assay: Biodistribution in muscle of immature female rat after 1 hr administration of 3 micro Ci (111 kBq) in the presence of (+E2); type: ADME, organism-based, Muscle tissue; conditions: in vivo; in short: as §1
[14] = system: Rattus norvegicus; assay: Biodistribution in liver of immature female rat after 3 hour administration of 3 micro Ci (111 kBq) in the absence of 60 microg estradiol; type: ADME, organism-based; conditions: in vivo; in short: as §3
[15] = system: Rattus norvegicus; assay: Biodistribution in uterus of immature female rat after 12 hour administration of 3 micro Ci (111 kBq) in the absence of 60 microg estradiol; type: ADME, organism-based; conditions: in vivo; in short: as §2
[16] = system: Rattus norvegicus; assay: Biodistribution in thyroid of immature female rat after 5 hour administration of 3 micro Ci (111 kBq) in the absence of 60 microg estradiol; type: ADME, organism-based, Thyroid gland; conditions: in vivo; in short: as §1
[17] = system: Rattus norvegicus; assay: Biodistribution in uterus / blood of immature female rat after 1 hr administration of 3 micro Ci (111 kBq) in the absence of 60 microg estradiol; type: ADME, organism-based; conditions: in vivo
In short: (§5)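 Same in vivo procedure: immature female Long Evans rats (21–24 days), three to five per group, 3 μCi (111 kBq) tracer i.v. via tail vein in 9% ethanol/saline/1% Tween-80, ± 60 μg estradiol co-injected at 1 h. Uterus %ID/g (gamma counting) divided by blood, or by nontarget organ (muscle, spleen, lungs), %ID/g to give ratios.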

[18] = system: Rattus norvegicus; assay: Biodistribution in spleen of immature female rat after 3 hour administration of 3 micro Ci (111 kBq) in the absence of 60 microg estradiol; type: ADME, organism-based; conditions: in vivo; in short: as §1
[19] = system: Rattus norvegicus; assay: Biodistribution in uterus of immature female rat after 5 hour administration of 3 micro Ci (111 kBq) in the absence of 60 microg estradiol; type: ADME, organism-based; conditions: in vivo; in short: as §2
[20] = biological target: T1, Estrogen receptor (Mus musculus); assay: Relative binding affinity (RBA) for murine cytoplasmic estrogen receptor at 25 degree C for 2 hr; type: protein assay; in short: as §4
[21] = system: Rattus norvegicus; assay: Biodistribution in uterus of immature female rat after 3 hour administration of 3 micro Ci (111 kBq) in the absence of 60 microg estradiol; type: ADME, organism-based; conditions: in vivo; in short: as §2
[22] = system: Rattus norvegicus; assay: Biodistribution in blood of immature female rat after 5 hour administration of 3 micro Ci (111 kBq) in the absence of 60 microg estradiol; type: ADME, organism-based; conditions: in vivo; in short: as §3
[23] = system: Rattus norvegicus; assay: Biodistribution in liver of immature female rat after 12 hour administration of 3 micro Ci (111 kBq) in the absence of 60 microg estradiol; type: ADME, organism-based; conditions: in vivo; in short: as §3
[24] = system: Rattus norvegicus; assay: Biodistribution in kidney of immature female rat after 12 hour administration of 3 micro Ci (111 kBq) in the absence of 60 microg estradiol; type: ADME, organism-based; conditions: in vivo; in short: as §3
[25] = system: Rattus norvegicus; assay: Biodistribution in uterus / spleen, muscle, lungs of immature female rat after 1 hr administration of 3 micro Ci (111 kBq) in the absence of 60 microg estradiol; type: ADME, organism-based; conditions: in vivo; in short: as §5
[26] = system: Rattus norvegicus; assay: Biodistribution in uterus / blood of immature female rat after 12 hour administration of 3 micro Ci (111 kBq) in the absence of 60 microg estradiol; type: ADME, organism-based; conditions: in vivo; in short: as §5
[27] = system: Rattus norvegicus; assay: Biodistribution in liver of immature female rat after 1 hr administration of 3 micro Ci (111 kBq) in the presence of (+E2); type: ADME, organism-based; conditions: in vivo; in short: as §3
[28] = system: Rattus norvegicus; assay: Biodistribution in uterus of immature female rat after 1 hr administration of 3 micro Ci (111 kBq) in the presence of (+E2); type: ADME, organism-based; conditions: in vivo; in short: as §2
[29] = system: Rattus norvegicus; assay: Biodistribution in liver of immature female rat after 1 hr administration of 3 micro Ci (111 kBq) in the absence of 60 microg estradiol; type: ADME, organism-based; conditions: in vivo; in short: as §3

SMILES	ID/g [1] [%]	uterus to nontarget tissue ratio [2] [%]	RBA [3]	ID/g [4] [%]	ID/g [5] [%]	RBA [6]	ID/g [7] [%]	ID/g [8] [%]	ID/g [9] [%]	ID/g [10] [%]	ID/g [11] [%]	uterus to nontarget tissue ratio [12] [%]	ID/g [13] [%]	ID/g [14] [%]	ID/g [15] [%]	ID/g [16] [%]	uterus-to-blood ratio of %ID/g [17] [%]	ID/g [18] [%]	ID/g [19] [%]	RBA [20]	further results
C[C@]12CC[C@@H]3c4ccc(O)c(F)c4CC[C@H]3[C@@H]1CC[C@@]2(O)/C=C/I	0.14	10.41	55.9	1.59	0.51	58.7	0.75	0.96	65.69	0.57	0.87	5.4	0.58	2.2	0.43	208	5.42	0.36	1.82	29.1	ID/g [21]: 4.24%; ID/g [22]: 0.26%; ID/g [23]: 0.59%; ID/g [24]: 0.08%; uterus-to-nontarget tissue uptake ratio [25]: 6.39%; Uterus-to-blood radioactivity ratio (dimensionless) [26]: 2.76%; ID/g [27]: 3.06%; ID/g [28]: 0.77%; ID/g [29]: 2.91%
C[C@]12CC[C@@H]3c4cc(F)c(O)cc4CC[C@H]3[C@@H]1CC[C@@]2(O)/C=C\I	0.14	18.05	53.7	2.21	1	40.1	0.75	0.42	36.11	0.39	0.65	20.54	2.16	1.76	2.51	149.9	7.34	0.29	3.67	99	ID/g [21]: 5.44%; ID/g [22]: 0.3%; ID/g [23]: 0.81%; ID/g [24]: 0.14%; uterus-to-nontarget tissue uptake ratio [25]: 7.32%; Uterus-to-blood radioactivity ratio (dimensionless) [26]: 15.69%; ID/g [27]: 2.58%; ID/g [28]: 0.68%; ID/g [29]: 2.25%
